Measured values published in paper PMC10329961 (Advances in Therapy, 2023).
Structures can show the parent of a compound that is named as a salt.

Assays:
healthy adult men = test: Adverse events; assay type: in vivo, human; settings: 8-day twice-daily instillation
How it was run: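 Healthy adult men, 3 × 3 crossover: three 8-day phases separated by drug-free intervals of at least 5 days. One drop of test eye drop was given in both eyes twice daily (09:00, 21:00), with morning dose only on day 8. Subjects were inpatients from day −1 to day 9. AEs and ADRs were tallied as number and percentage of subjects.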

[1] = test system: palpebral and bulbar conjunctivae; test: Palpebral and bulbar conjunctival hyperemia grading by slit lamp microscope; assay type: in vivo, human; settings: day 1, score – = 0, + = 1, 2+ = 2, 3+ = 3; for palpebral conjunctival hyperemia mean ± SD grade score: administration phase 1
How it was run: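 Conjunctival hyperemia was graded: – no or physiologic findings; + several vasodilatations; 2+ multiple or limbal vasodilatation; 3+ whole conjunctiva. Change from baseline per phase was averaged over both eyes and analysed by marginal model, n = 17–18.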

[2] = test system: healthy adults and patients with glaucoma; settings: cited from earlier work
healthy volunteers = settings: cited from earlier work; for pupil diameter after single instillation: healthy subjects, ref 37 (Lee et al.)
[3] = test system: corneal endothelial cells; assay type: in vivo, human; settings: after instillation, days 1 and 8; none developed grade 3

C[C@H]1CNCCCN1S(=O)(=O)c1cccc2cncc(F)c12 [ripasudil, ripasudil hydrochloride hydrate]
subjects with ADRs (healthy adult men): 100.0%
subjects with AEs (healthy adult men): 100.0%
subjects with conjunctival hyperemia as ADR (healthy adult men): 100.0%
subjects with conjunctival hyperemia as AE (healthy adult men): 100.0%
palpebral conjunctival hyperemia mean ± SD grade score ([1]; 15 min post-instillation): 1.4 ± 0.6
palpebral conjunctival hyperemia mean ± SD grade score ([1]; 1 h post-instillation): 0.9 ± 0.7
bulbar conjunctival hyperemia mean ± SD grade score ([1]; 1 h post-instillation): 0.9 ± 0.5
time of peak of transient conjunctival hyperemia after instillation [2]: 5 to 15 min
pupil diameter after single instillation (healthy volunteers): no change in pupil diameter
morphologic changes in corneal endothelial cells (grade) [3]: grade 1 or 2

Brc1c(NC2=NCCN2)ccc2nccnc12 [brimonidine, brimonidine tartrate]
subjects with ADRs (healthy adult men): 58.8%
subjects with AEs (healthy adult men): 70.6%
subjects with conjunctival hyperemia as ADR (healthy adult men): 47.1%
subjects with conjunctival hyperemia as AE (healthy adult men): 58.8%
pupil diameter after single instillation (healthy volunteers): significantly decreased
effect on pupil (healthy volunteers; healthy volunteers): moderate miotic effect
morphologic changes in corneal endothelial cells (grade) [3]: No morphologic changes
